Reference: ChEMBL document CHEMBL3102821, “Lignans from the aerial parts of Saururus chinensis: isolation, structural characterization, and their effects on platelet aggregation” (J Nat Prod, 2014)
Active and inactive are the calls of the source. No cut-off for these calls is given here.

Tests used:
[1] = Antiplatelet activity against New Zealand white rabbit platelets assessed as inhibition of arachidonic acid-induced platelet aggregation preincubated at 100 uM for 2 mins before challenge […] by spectrophotometry; type: functional; conditions: Oryctolagus cuniculus
Procedure, shortened: (§1)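 Resuspended in Tyrode's with 1 mM Ca2+ at 2.5 × 10^8/mL, stirred at 900 rpm. Sample in DMSO (0.5% final) for 2 min at 37 °C, then ADP 20 μM, AA 100 μM or PAF 10 nM. Read-out: maximal turbidimetric light-transmission rise within 4 min. Inhibition is calculated against vehicle.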

[2] = Antiplatelet activity against New Zealand white rabbit platelets assessed as inhibition of PAF-induced platelet aggregation preincubated at 100 uM for 2 mins before challenge […] by spectrophotometry; type: functional; conditions: Oryctolagus cuniculus; procedure, shortened: as §1
[3] = (§2) Antiplatelet activity against New Zealand white rabbit platelets assessed as inhibition of ADP-induced platelet aggregation preincubated at 100 uM for 2 mins before challenge […] by spectrophotometry; type: functional; conditions: Oryctolagus cuniculus; procedure, shortened: as §1
[4] = Antiplatelet activity against New Zealand white rabbit platelets assessed as inhibition of arachidonic acid-induced platelet aggregation preincubated for 2 mins before challenge […] by spectrophotometry; type: functional, cell-based; conditions: Oryctolagus cuniculus
Procedure, shortened: as §1, with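 “Washed rabbit platelets: PRP made with 5 mM EDTA (final), then washed in Ca2+-free Tyrode's with 0.35% BSA, heparin and apyrase at 37 °C for 20 min. Resuspended” for “Resuspended”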

[5] = Antiplatelet activity against New Zealand white rabbit platelets assessed as inhibition of ADP-induced platelet aggregation preincubated for 2 mins before challenge […] by spectrophotometry; type: functional, cell-based; conditions: Oryctolagus cuniculus; procedure, shortened: as §1
[6] = Antiplatelet activity against New Zealand white rabbit platelets assessed as inhibition of PAF-induced platelet aggregation preincubated for 2 mins before challenge […] by spectrophotometry; type: functional, cell-based; conditions: Oryctolagus cuniculus
Procedure, shortened: as §1, with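 “Washed rabbit platelets: PRP made with 5 mM EDTA (final), then washed in Ca2+-free Tyrode's with 0.35% BSA, heparin and apyrase at 37 °C for 20 min. Resuspended” for “Resuspended”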

Platelet [7] = assay: Prothrombotic activity in New Zealand white rabbit platelets assessed as increase in platelet aggregation at 100 uM by spectrophotometry; type: functional, Oryctolagus cuniculus
Procedure, shortened: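 Washed rabbit platelets are prepared the same way: 2.5 × 10^8/mL in Tyrode's with 1 mM Ca2+, stirred at 900 rpm at 37 °C, DMSO fixed at 0.5% final. Compound is added alone, with no agonist. Aggregation is read turbidimetrically as light transmission, with suspension set as 0% and buffer as 100%. The result is reported as % increase in aggregation.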

[8] = Antiplatelet activity against New Zealand white rabbit platelets assessed as inhibition of PAF-induced platelet aggregation preincubated at 10 uM for 2 mins before challenge […] by spectrophotometry; type: functional; conditions: Oryctolagus cuniculus
Procedure, shortened: as §1, with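 “Washed rabbit platelets: PRP made with 5 mM EDTA (final), then washed in Ca2+-free Tyrode's with 0.35% BSA, heparin and apyrase at 37 °C for 20 min. Resuspended” for “Resuspended”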

cells = conditions: Oryctolagus cuniculus, New Zealand white, Platelet, read-out: INH
Platelet [9] = assay: as §2; type: functional; conditions: Oryctolagus cuniculus; procedure, shortened: as §1

Structure (SMILES): COc1cc(C[C@H](C)[C@H](C)Cc2cc3c(cc2O)OCO3)c(O)cc1O (relative stereo)
- inhibition at 100 µM [1]: 90.9%
- inhibition at 100 µM [2]: 11.7%
- inhibition at 100 µM [3]: 68.2%

Structure (SMILES): C[C@@H]1[C@@H](c2ccc3c(c2)OCO3)c2c(c(O)cc3c2OCO3)C[C@H]1C
- inhibition at 100 µM [1]: 83.7%
- IC50 [4]: 71.4 µM
- inhibition at 100 µM [2]: 0.6%
- inhibition at 100 µM [3]: 84%
- IC50 [5]: 40.3 µM

Structure (SMILES): COc1ccc([C@H]2O[C@@H](c3ccc(OC)c(OC)c3)[C@@H](C)[C@H]2C)cc1OC
- inhibition at 100 µM [1]: 19.4%
- inhibition at 100 µM [2]: 94.4%
- inhibition at 100 µM [3]: 51.8%
- IC50 [6]: 9.1 µM

Structure (SMILES): C[C@@H]1O[C@@H](Oc2c(-c3ccc(O)c(O)c3)oc3cc(O)cc(O)c3c2=O)[C@H](O)[C@H](O)[C@H]1O [QUERCITRIN]
- inhibition at 100 µM [1]: 21.8%
- inhibition at 100 µM [2]: 6.8%
- inhibition at 100 µM [3]: 83.1%

Structure (SMILES): COc1cc(C[C@@H](C)[C@H](C)Cc2ccc(O)c(OC)c2)ccc1O [(-)-DIHYDROGUAIARETICACID]
- Activity (Platelet [7]): 76.4%

Structure (SMILES): CCCCCCCCCCCCCCCCCCNC(=O)OCC(COP(=O)([O-])OCC[n+]1ccsc1)OC (stereo unspecified)
- inhibition at 10 µM [8]: 94.8%

Structure (SMILES): C/C=C/c1cc(OC)c2c(c1)[C@H](C)[C@@H](c1ccc3c(c1)OCO3)O2 [(-)-LICARIN B]
- inhibition at 100 µM [1]: 42.5%
- inhibition at 100 µM [2]: 5.3%
- inhibition at 100 µM [3]: 86.7%
- IC50 [5]: 50.6 µM

Structure (SMILES): C[C@@H]1[C@H]2c3cc4c(cc3O[C@@]35OCOC3=CC(=O)[C@H](C[C@H]1C)[C@H]25)OCO4 [SAUCHINONE A]
- inhibition at 100 µM [1]: 28.2%
- inhibition at 100 µM [2]: 23.6%
- inhibition at 100 µM [3]: 48.2%

Structure (SMILES): COc1cc(C[C@H](C)[C@H](C)Cc2cc3c(cc2O)OCO3)ccc1O (relative stereo)
- Activity (Platelet [7]): 66.1%

Structure (SMILES): COc1ccc([C@H]2O[C@@H](c3cc(OC)c4c(c3)OCO4)[C@H](C)[C@@H]2C)cc1OC (relative stereo)
- inhibition at 100 µM [1]: 80.3%
- IC50 [4]: 85 µM
- inhibition at 100 µM [2]: 98.9%
- inhibition at 100 µM [3]: 75.6%
- IC50 [6]: 37.2 µM
- IC50 [5]: 56 µM

Structure (SMILES): COC(=O)[C@H](c1ccccc1Cl)N1CCc2sccc2C1 [CLOPIDOGREL]
- inhibition at 30 µM (cells): 80.2%

Structure (SMILES): CC(Cc1cc2c(cc1O)OCO2)C(C)C(=O)c1ccc2c(c1)OCO2 (stereo unspecified) [SAUCERNEOL G]
- inhibition at 100 µM [1]: 94.1%
- IC50 [4]: 25.9 µM
- inhibition at 100 µM [2]: 3.9%
- inhibition at 100 µM [3]: 90.9%
- IC50 [5]: 34.6 µM

Structure (SMILES): CC(=O)Oc1ccccc1C(=O)O [ASPIRIN]
- inhibition at 100 µM [1]: 99.7%

Structure (SMILES): COC1=CC(=O)C(C[C@H](C)[C@H](C)Cc2cc3c(cc2O)OCO3)=CC1=O (relative stereo)
- inhibition at 100 µM [1]: 98.7%
- IC50 [4]: 14 µM
- inhibition at 100 µM [2]: 92%
- inhibition at 100 µM [3]: 90.4%
- IC50 [6]: 61.7 µM
- IC50 [5]: 9.8 µM

Structure (SMILES): COc1ccc([C@@H]2O[C@H](c3cc(OC)c4c(c3)OCO4)[C@@H](C)[C@@H]2C)cc1OC (relative stereo)
- inhibition at 100 µM [1]: 54.4%
- inhibition at 100 µM [2]: 42%
- inhibition at 100 µM [3]: 19.1%

Structure (SMILES): C/C=C/c1cc(OC)c2c(c1)[C@H](C)[C@@H](c1ccc(O)c(OC)c1)O2 [LICARIN A]
- Activity (Platelet [7]): 66.8%

Structure (SMILES): C[C@H](Cc1cc2c(cc1O)OCO2)[C@@H](C)Cc1cc2c(cc1O)OCO2
- Activity (Platelet [7]): 49.5%

Structure (SMILES): COc1cc(OC)c(C[C@H](C)[C@H](C)Cc2cc3c(cc2O)OCO3)cc1O (relative stereo)
- inhibition at 100 µM [1]: 96.8%
- IC50 [4]: 29.4 µM
- inhibition at 100 µM [2]: 26.7%
- inhibition at 100 µM [3]: 85.2%
- IC50 [5]: 30 µM

Structure (SMILES): C[C@@H]1[C@H]2c3cc4c(cc3O[C@@]35OCOC3=CC(=O)[C@H](C[C@H]1C)[C@@H]25)OCO4 [SAUCHINONE]
- inhibition at 100 µM [1]: 10.7%
- inhibition at 100 µM [2]: 11.8%
- inhibition (Platelet [9]): inactive

Structure (SMILES): C=CCc1cc(OC)c(O[C@H](C)[C@H](OC(C)=O)c2cc(OC)c(OC)c(OC)c2)c(OC)c1
- inhibition at 100 µM [1]: 93.5%
- IC50 [4]: 60.3 µM
- inhibition at 100 µM [2]: 68.1%
- inhibition at 100 µM [3]: 84.7%
- IC50 [6]: 79.4 µM
- IC50 [5]: 28.1 µM

Structure (SMILES): COc1cc(O)c(C[C@H](C)[C@H](C)Cc2cc3c(cc2O)OCO3)cc1OC (relative stereo)
- inhibition at 100 µM [1]: 73%
- inhibition at 100 µM [2]: 7%
- inhibition at 100 µM [3]: 71.5%
